# Data reported in PubChem BioAssay AID743061 (The Scripps Research Institute Molecular Screening Center, 2013).
# Target: Methionine--tRNA ligase, mitochondrial (Homo sapiens) (UniProt Q96GW9)
# Assay: human mtMetRS tRNA charging inhibition – biochemical, radioactivity, round 1, selectivity assay for T. brucei MetRS inhibitor project, late-stage follow-up (AID 743061);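 also: 0% = DMSO with full reaction and 100% = DMSO wells lacking tRNA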
# Settings: recombinant human mtMetRS, [3H]Met tRNA charging, at 10 µM, stronger effect = higher value
# Summary of the method: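 System: recombinant human mitochondrial methionyl-tRNA synthetase (MetRS); Buffer or medium: pH 8.0 reaction buffer containing 2.5 mM ATP; Controls: high DMSO, low without tRNA; Reagent: [3H]Met 240 nM plus bulk E. coli tRNA; Schedule: 15 min preincubation, 1 h reaction, room temperature; Measured by: scintillation counts of TCA-precipitated charged tRNA on filters.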
row,SMILES,inhibition [%]
1,O=C(Cn1cc(C(=O)C(=O)N2CCOCC2)c2ccccc21)Nc1cccc(C(F)(F)F)c1,-6.56
2,Cc1ccc(C(=O)NCCc2nc3ccccc3[nH]2)cc1C,1.68
3,COc1ccc(NC(=O)C2CC(=O)n3c(nc4ccccc43)N2)cc1 (stereo not given),-2.5
4,COc1cccc(NC(=O)CSc2nnc3c(n2)[nH]c2ccc(C)cc23)c1,40.4
5,CN1CC(=O)N2C(c3cccc([N+](=O)[O-])c3)c3[nH]c4ccccc4c3C[C@H]2C1=O (stereo not given in full),14
6,Cc1ccc(NC(=O)CN(C)C(=O)CCSc2ccc(F)cc2)cc1,-21.5
7,CC(CC(=O)Nc1cccc(Br)c1)=NNC(=O)c1ccc(O)cc1O,4.55
8,CC(C)OCCCN1CC(=O)N2C(c3cccc([N+](=O)[O-])c3)c3[nH]c4ccccc4c3C[C@H]2C1=O (stereo not given in full),-3.65
9,O=C(NCc1nc2ccccc2[nH]1)C1=C[C@@H](C2CC2)C[C@@H](OCc2ccc(CO)cc2)O1,5.87
10,CC(C)(C)[C@@H]1C=C(C(=O)NCc2nc3ccccc3[nH]2)O[C@H](OCc2ccc(CO)cc2)C1,-5.44
11,CCN(CC)C(=O)C(=O)c1cn(CC(=O)Nc2cccc(OC)c2)c2ccccc12,17.3
12,CCO[C@@H]1OC(C(=O)NCc2nc3ccccc3[nH]2)=C[C@H](c2ccc(Br)cc2)[C@H]1CCCO,-6.53
13,O=C(NCc1nc2ccccc2[nH]1)C1=C[C@@H](c2ccc(Br)cc2)C[C@@H](OCCCCO)O1,29
14,CCC(=O)c1cn(CC(=O)Nc2cccc(C(F)(F)F)c2)c2ccccc12,-3.88
15,Cc1cccc(NC(=O)C2CC(=O)n3c(nc4ccccc43)N2)c1 (stereo not given),6.78
16,Cc1ccc(CNC(=O)CSc2nnc3c(n2)[nH]c2ccc(C)cc23)cc1,5.9
17,O=C(CCC(=O)Nc1cccc([N+](=O)[O-])c1)NN=Cc1cccs1,-14.1
18,O=C1CC(SCc2nc3ccccc3[nH]2)C(=O)N1c1cccc(Cl)c1 (stereo not given),-0.68

row,SMILES,inhibition [%]
1,CC(=O)c1ccc(N2CCN(C(=O)CCCn3c(=O)[nH]c4ccc(Br)cc4c3=O)CC2)cc1,7.87
2,CCN(CCc1nc2ccc(C)cc2[nH]1)C(=O)c1ccc2ncccc2c1,1.1
3,CCN(CC)C(=O)C(=O)c1cn(CC(=O)Nc2ccccc2OC)c2ccccc12,-1.19
4,O=C(Cn1cc(C(=O)c2ccccc2)c2ccccc21)Nc1cccc(C(F)(F)F)c1,9.64
5,CC(C)c1nc2ccc(C(=O)N(C)CCc3nc4ccc(F)cc4[nH]3)cc2o1,0.38
6,O=C(CC=NOCc1ccc([N+](=O)[O-])cc1)Nc1ccc(Br)cc1,-6.71
7,CC1Cc2ccccc2N1C(=O)Cn1cc(C(=O)C(=O)N2CCOCC2)c2ccccc21 (stereo not given),7.77
8,O=C(NCc1nc2ccccc2[nH]1)C1=C[C@H](c2ccc(Br)cc2)C[C@H](OCCCCO)O1,-2.4
9,Clc1ccc(-c2nnc(SCc3nc4ccccc4[nH]3)o2)c(Cl)c1,41.9
10,COc1ccc(NC(=O)CSc2nnc3c4cc(C)ccc4n(C)c3n2)cc1,8.46
11,COc1ccc(OCC(O)CNC(=O)Nc2ccc(Cl)cc2)cc1 (stereo not given),0.31
12,COc1ccccc1NC(=O)Cn1cc(C(=O)C(=O)N2CCOCC2)c2ccccc21,-8.03
13,O=C(NCCc1nc2ccccc2[nH]1)c1ccc(Cl)cc1,7.1
14,O=C(C(=O)N1CCOCC1)c1cn(CC(=O)N2CCCc3ccccc32)c2ccccc12,3.68
15,COCCc1nc2ccc(C(=O)NCCc3nc4ccc(OC)cc4[nH]3)cc2o1,0.45
16,O=C(NCCc1nc2ccccc2[nH]1)c1ccc(Cl)c(Cl)c1,27.7
17,O=C(NCc1nc2ccccc2[nH]1)C1=C[C@@H](c2csc3ccccc23)C[C@@H](OCCCCO)O1,6.67
